Measurements taken from the EternaBench riboswitch data.

Test system: MS2 coat protein
Test: apparent Kd, MS2 coat protein; higher = weaker binding; RNA-MaP array; FMN 200 µM where present
Method in brief: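 The apparent Kd is reported as the median of filtered per-cluster binding-curve fits. To get these curves, designs transcribed by stalled E. coli RNA polymerase on Illumina sequencing-chip clusters were titrated with SNAP-549-labelled MS2 coat protein from 0.7 or 1.5 nM, doubling to 3 µM. Titrations were run without and then with constant ligand in 100 mM Tris-HCl pH 7.5, 80 mM KCl, 4 mM MgCl2, BSA, DTT, yeast tRNA and Tween-20, and green signal was normalised to red-channel RNA signal and control-cluster median Fmax.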

[1] = designed as: ON switch for flavin mononucleotide, no ligand
[2] = ligand present: flavin mononucleotide, designed as: ON switch for flavin mononucleotide
[3] = designed as: OFF switch for flavin mononucleotide, no ligand
[4] = ligand present: flavin mononucleotide, designed as: OFF switch for flavin mononucleotide

| Sequence | apparent Kd [1] | apparent Kd [2] | apparent Kd [3] | apparent Kd [4] |
| --- | --- | --- | --- | --- |
| GGGUGGCGUAGAGGAUAUAUGGUACAUGAGGAUCACCCAUGUGCAUAUGAUGUUCAUGUUUAUGUAUAGAAGGCUACGUCGCUA | 40.6 nM | 42.8 nM |  |  |
| GUAACAUGAGGAUCACCCAUGUAUAGAACACUCAAUAGAUCUGAGGAUAUAGUGGAAUUUACACACUAGAAGGCAGUGGGUGCA | 75.3 nM | 33.6 nM |  |  |
| AAUAAUUAUUAAGGAUAUGGGUUGAUAACAUGAGGAUCACCCAUGUUAAAUAAGCCGAGAGGCUACUAGAAGGAUAUAUAUAUU | 1050 nM | 435 nM |  |  |
| ACAGGCUUCGAGAAGGACAUGAGGAUCACCCAUGUGCGUGUGAAGCAGCCGUGAGGCUGCAUCAUGUAGGAUAUCGGAGUCUGA |  |  | 75.5 nM | 559 nM |
| GCACGGCAUGUAGGAUAUCGAGCUCCGGGAGCUCGAGAAGGACAUGAGGAUCACCCAUGUGCUCACAGUGAGUGAGCGCUGUGC |  |  | 23.9 nM | 93.5 nM |
| CUCCGGCGUGUAGGAUAUGGAUCCGAUUAGGAUCCAGAAGGACAUGAGGAUCACCCAUGUACAUGUAAACAGUCAUCACCGGAA |  |  | 7.61 nM | 18.8 nM |
| GGUCGGAGCAGAGGAUAUUACAUGAGGAUCACCCAUGUAUGAACCAAUAGCUGGAAACAGCAAUGUAAGAAGGCUGCUCCGACA |  |  | 13.5 nM | 173 nM |
| ACUAGAUGAGGAUAUGCAUGUUUUCAUGUUCUUCUAGAUUAACAUGAGGAUCACCCAUGUAGAAGGCGUCUUAU |  |  | 19.4 nM | 37.9 nM |
| AAAAAGCGAGGAUAUGCGGGCGGGUGCGGCCAGCCGAUGUGACAUGAGGAUCACCCAUGUAGAAGGCGCAAAAA |  |  | 12.3 nM | 15.1 nM |
| ACUUCACAUGAGGAUCACCCAUGUCAGGCCGGACUAGGAUAUUAUCAACCAGAGUAACCAUAAGAAGGAGUAGGAA | 64.4 nM | 78.4 nM |  |  |
| UGGUACAUGGGAGGAUAUGGGUAGAUAACAUGAGGAUCACCCAUGUUAAGAAAUGCCGAAAGGCACUAGAAGGCCCAUGUACCU | 637 nM | 46.7 nM |  |  |
| UUCCUCACUUCUUUGACUCACAUGAGGAUCACCCAUGUAAUAUAGGAUAUGCAUUUUAUUUCUUUGCAGAAGGAUAUUAGUUUU |  |  | 44.8 nM | 141 nM |
| GUAGCAUACCGAGGAUAUUCAUAUAGUAAUCUAACAUGAGGAUCACCCAUGUGGCGAAAGCCUUGGGAGAAGGCGGAAUGCUAC | 480 nM | 35.6 nM |  |  |
| UGAAACUACGAGAAGGACAUGUGGUCCUUCAGUUACAUGAGGAUCACCCAUGUAGGAUAUCGUAGUUUCAGGAUCGUGAGAUCA |  |  | 34.7 nM | 14.6 nM |
| AACGAGCAGUAGAAGGGAUGUCUACGGACAUGAGGAUCACCCAUGUUGUGACUCCGAAAGGAGCGUCAGGAUAUACUGCUCAAA | 8.13 nM | 6.15 nM |  |  |
| AGUUUUGUACAUGAGGAUCACCCAUGUUAAUAUGUGGUAGUCAGAAGGCAUUGUUAGAGUUUAAAUGAGGAUAUGAAUAUUCAG | 72.8 nM | 33 nM |  |  |
| GUCUCGAUGUAGAAGGCCGCGUCCGGCUCACGCGGAGGAUAUACAUGAGGAUCACCCAUGUGUCUGUGGCUUAUAUGUUACGGA |  |  | 70.8 nM | 68.3 nM |
| AAGAUGCGGAUAGGAUAUGGAAAUUAAUAAAGACCAGAAGGAUUGGUCACACAACAUGAGGAUCACCCAUGUGUGUGUUGUGAA |  |  | 13.6 nM | 10.6 nM |
| AUAGCCGGGAGGUAAACUCGUGCGGCAGAAGGGUGAUACUGGACAUGAGGAUCACCCAUGUGCACACAGGAUAUGCCCGCGAGC | 159 nM | 33.3 nM |  |  |
| ACAUACAUUCGAGGAUAUCGGUGAACAUAUUAACGAGAAGGCGAUAUAAUUUUUAAUCUUAUAAACAUGAGGAUCACCCAUGUA | 21.9 nM | 20.2 nM |  |  |
| GCGAAGAACGAGAAGGCCACUACAUGAGGAUCACCCAUGUCGUGGAGUAUUGGAGGAUAUCGUUAGGCGUCUCAUGAGGACAUA |  |  | 5.26 nM | 5.69 nM |

| Sequence | apparent Kd [1] | apparent Kd [2] | apparent Kd [3] | apparent Kd [4] |
| --- | --- | --- | --- | --- |
| UCAUUUCUGUAAGGAUAUAUAAACAUGACGAUACAUGAGGAUCACCCAUGUAUAGAAGGUACAAAUACAUAUAAUGCAAUGUUC |  |  | 16.9 nM | 12.9 nM |
| ACAAGAGCGGAAGGAUAUUUUACAUGAGGAUCACCCAUGUAAUAAAUGAGGAUCACGGAUGUAGUAAAGAAGGUCCGGAUAAGA |  |  | 26.1 nM | 32.8 nM |
| AAAGGACGAGGAUAUACAUGAGGAUCACCCAUGUAAGAAGCAUAAUAAAAUAACUUAUGUAGAAGGCGUCCAAA |  |  | 20.5 nM | 84.4 nM |
| GAGGACUGUAAAUUAACUCAAAUACAUGAGGAUCACCCAUGUAAGGAUAUCGUCAGGAAUACUGACGAGAAGGUACAUCAGUCC |  |  | 14.4 nM | 20 nM |
| UUGCCUCAGAACAUGAGGAUCACCCAUGUGCUGCGGGCAACGUAGGAUAUGAUGGUGUGACACCGUCAGAAGGAUGAUGGUACC | 5.97 nM | 6.05 nM |  |  |
| AAGUCGCACCAGAAGGGUCAACCAAUAAAUUAGACAGGAUAUGGGCGAUAUGUAUGUCGCGACAUGAGGAUCACCCAUGUCCGG | 17.7 nM | 6.08 nM |  |  |
| CGAUAACAUAGUUAUCCGUAACGGACAUGAGGAUCACCCAUGUAGGAUAUGUUACUCAACGAGUAACAGAAGGACAUGAGUCUU |  |  | 38.2 nM | 324 nM |
| AGGGCUUAAUGGCCCUAUGAGAUGAGAAGGGUAGGAGGGUGGAAGUACAUGAGGAUCACCCAUGUACAGGAUAUCAUGCCGAUU |  |  | 6.32 nM | 6.07 nM |
| UCUUGACAUGAGGAUCACCCAUGUCAGGAUAUAGUAGGACAAAUAAAUAAAAGUUCUACUAGAAGGGAUAUGGG |  |  | 24.9 nM | 46.8 nM |
| GGAGAGUUCACAGGAUAUCAUGGGUAGUUAUUUUGAGAAGGGUGAACAAGGAACAUGAGGAUCACCCAUGUAUCCUGGGAGGGC | 24.4 nM | 36.8 nM |  |  |
| CCUAUAAGAAAAUAGACGAAGUGGCCAGAAGGUGAAUGCCACAUGAGGAUCACCCAUGUUUCGAUCAAGGAUAUGGUUUCUCAC | 497 nM | 129 nM |  |  |
| GUGAGUAGUCAGGAUAUGCUGUACAAAAGUACAGCAGAAGGGAUUACAUGAGGAUCACCCAUGUUUACUUCAUG |  |  | 73.1 nM | 279 nM |
| AGAAAUUAGUGAGGAUAUGCUUAAAUUGUAGUUGCAGAAGGCACGGACCACAAGACAUGAGGAUCACCCAUGUGGUAUUUAGAU |  |  | 28.9 nM | 33 nM |
| UUUUACCGAGGAUAUACAUUUUUUUUAUUAUCCUCAUUAUUACAUGAGGAUCACCCAUGUAGAAGGCGGAUUUU |  |  | 52.9 nM | 112 nM |
| GCAAUGUAAGGAUAUUCGGAGUCCUGCCGGGCAGGUAGGUUGGAGAAGGUACAUGAGGAUCACCCAUGUGAGCC |  |  | 48.6 nM | 170 nM |
| CCGGCAUAGGAGGAUAUAGGAGUCGAUAGACACCUAGAAGGCCUGACAUGAGGAUCACCCAUGUGUCCUACCGG |  |  | 14.1 nM | 23.2 nM |
| GAAUAAUUGAUCCAAUAUAACAACAUGAGGAUCACCCAUGUGCAGGAUAUCGUAUUUAUUAUAUACGAGAAGGGCAAGAACUGU |  |  | 343 nM | 475 nM |
| GCACGAGACUAAGGAUAUGGAGUGUCUACAUUAAACAUGAGGAUCACCCAUGUAGAGAGUACGAUUCAGAAGGUAGAGACGUGC | 48.6 nM | 22.1 nM |  |  |
| UCACAGUGUCGUUAUCCGUAGCGAACAUGAGGAUCACCCAUGUAGGAUAUGUUAUUAAACUAAUAACAGAAGGACGUUGGUCGG |  |  | 36.7 nM | 220 nM |
| UUUUUACAUGAGGAUCACCCAUGUCAGGAUAUGCUUAUAUUUUAUUAUUUUAUUUUUUGCAGAAGGGACUAUUA |  |  | 91.8 nM | 68 nM |
